Active and inactive are the calls of the source.
Tests used:
Mus musculus [1] = test: Antinociceptive activity in i.t dosed normal ICR-CD1 mouse assessed as withdrawal latency for radiant heat by tail flick assay; format: functional
Summary of the method: (§1)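 Male ICR-CD1 mice (17–25 g); LPS groups given LPS 1 mg/kg i.p. 24 h before testing, others untreated. Compound dissolved in 5% DMSO, diluted to <1% DMSO, given i.t. or i.c.v. in 5 µl to conscious mice. Radiant-heat tail flick, latency before and at peak time after drug, 10 s cut-off; %MPE = (test−control)/(10−control)×100. At least three groups of 8–10 mice per dose–response curve, each mouse used once.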

Mus musculus [2] = test: Antinociceptive activity in normal ICR-CD1 mouse assessed as withdrawal latency for radiant heat at 500 pmol, icv by tail flick assay; format: functional; summary of the method: as §1
Mus musculus [3] = test: Toxicity in i.t dosed ICR-CD1 mouse at ED50 after 24 hrs; format: organism-based; conditions: in vivo, icv_or_intrathecal
Summary of the method: (§2)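 Acute tolerance in male ICR-CD1 mice, either untreated or given LPS 1 mg/kg i.p. 24 h before testing. The ED80–90 dose is given i.t. or i.c.v. (5 µl, <1% DMSO) on day 1. The same dose is given again 24 h later to the same mouse and retested by radiant-heat tail flick (10 s cut-off, %MPE).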

Mus musculus [4] = test: Antinociceptive activity in i.t dosed LPS-induced ICR-CD1 mouse thermal hyperalgesia model assessed as withdrawal latency for radiant heat by tail flick assay; format: functional; summary of the method: as §1
Mus musculus [5] = organism: Mus musculus; test: Antinociceptive activity in LPS-induced ICR-CD1 mouse thermal hyperalgesia model assessed as withdrawal latency for radiant heat at 500 pmol i.c.v by tail flick assay; format: functional; summary of the method: as §1
Mus musculus [6] = test: Toxicity in i.t dosed LPS-induced ICR-CD1 mouse thermal hyperalgesia model at ED50 after 24 hrs; format: organism-based; conditions: in vivo, icv_or_intrathecal; summary of the method: as §2
Mus musculus [7] = test: Antinociceptive activity in i.t dosed LPS-induced ICR-CD1 mouse thermal hyperalgesia model assessed as withdrawal latency for radiant heat by tail flick assay relative to morphine; format: functional
Mus musculus [8] = test: Antinociceptive activity in i.t dosed LPS-induced ICR-CD1 mouse thermal hyperalgesia model assessed as withdrawal latency for radiant heat by tail flick assay relative to TAK-220 and N-((4aS,7S,7aR,12bS)-4a,9-Dihydroxy-3-methyl-2,3,4,4a,5,6,7,7a-octahydro-1H-4,12-methanobenzofuro[3,2-e][…]-7-yl)-2-((3,7,17-trioxo-5-oxa-2,8,16-triazaoctadecan-18-yl)oxy)acetamide combination; format: functional
Mus musculus [9] = test: Selectivity ratio of ED50 for antinociceptive activity in i.t dosed normal ICR-CD1 mouse to ED50 for i.t dosed LPS-induced ICR-CD1 mouse thermal hyperalgesia model; format: functional
Summary of the method: (§3)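 Ratios compare i.c.v. with i.t. dosing, or untreated mice with LPS-pretreated mice (1 mg/kg i.p., 24 h). All mice are male ICR-CD1.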

Mus musculus [10] = test: Antinociceptive activity in i.t dosed LPS-induced ICR-CD1 mouse thermal hyperalgesia model assessed as withdrawal latency for radiant heat at ED50 by tail flick assay in presence of 45 mg/kg, ip minocycline; format: functional, organism-based
Summary of the method: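 Male ICR-CD1 mice get LPS 1 mg/kg i.p. and 24 h later minocycline HCl 45 mg/kg i.p. in distilled water. Test compound is given i.t. 4 h after minocycline. Antinociception is read by radiant-heat tail flick (10 s cut-off) as %MPE. The ED50 comes from a dose–response curve, groups of n=8.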

Mus musculus [11] = test: Antinociceptive activity in normal ICR-CD1 mouse assessed as withdrawal latency for radiant heat at 1000 pmol, icv by tail flick assay; format: functional; summary of the method: as §1
Mus musculus [12] = test: Selectivity ratio of ED50 for antinociceptive activity in i.c.v dosed ICR-CD1 mouse to ED50 for i.t dosed ICR-CD1 mouse; format: functional; summary of the method: as §3
Mus musculus [13] = organism: Mus musculus; test: Antinociceptive activity in LPS-induced ICR-CD1 mouse thermal hyperalgesia model assessed as withdrawal latency for radiant heat at 1000 pmol i.c.v by tail flick assay; format: functional; summary of the method: as §1
Mus musculus [14] = test: Antinociceptive activity in i.t dosed LPS-induced ICR-CD1 mouse thermal hyperalgesia model assessed as withdrawal latency for radiant heat at ED50 after 24 hrs by tail flick assay; format: functional; summary of the method: as §2
Mus musculus [15] = test: Selectivity ratio of ED50 for antinociceptive activity in i.c.v dosed LPS-induced ICR-CD1 mouse thermal hyperalgesia model to ED50 for i.t dosed LPS-induced ICR-CD1 mouse thermal hyperalgesia model; format: functional; summary of the method: as §3
Mus musculus [16] = test: Antinociceptive activity in i.c.v dosed LPS-induced ICR-CD1 mouse thermal hyperalgesia model assessed as withdrawal latency for radiant heat by tail flick assay; format: functional; summary of the method: as §1
Mus musculus [17] = test: Toxicity in i.c.v dosed LPS-induced ICR-CD1 mouse thermal hyperalgesia model at ED50 after 24 hrs; format: organism-based; conditions: in vivo, icv_or_intrathecal; summary of the method: as §2
Mus musculus [18] = test: Antinociceptive activity in normal ICR-CD1 mouse assessed as withdrawal latency for radiant heat at 250 pmol, icv by tail flick assay; format: functional; summary of the method: as §1
Mus musculus [19] = organism: Mus musculus; test: Antinociceptive activity in normal ICR-CD1 mouse assessed as withdrawal latency for radiant heat at 500 pmol, it by tail flick assay; format: functional; summary of the method: as §1
Mus musculus [20] = organism: Mus musculus; test: Antinociceptive activity in LPS-induced ICR-CD1 mouse thermal hyperalgesia model assessed as withdrawal latency for radiant heat at 1000 pmol i.t by tail flick assay; format: functional; summary of the method: as §1
Mus musculus [21] = test: Antinociceptive activity in i.t dosed complete Freund's adjuvant-induced ICR-CD1 mouse mechanical hyperalgesia model by von Frey test; format: functional
[22] = target: C-C chemokine receptor type 5 (Homo sapiens) (UniProt P51681); test: Antagonist activity at CCR5 receptor (unknown origin) expressed in HEK293 cells assessed as inhibition of CCl5-induced calcium release at 1 uM by FLIPR assay; format: functional, cell-based
Mus musculus [23] = test: Antinociceptive activity in i.c.v dosed normal ICR-CD1 mouse assessed as withdrawal latency for radiant heat by tail flick assay; format: functional; summary of the method: as §1
Mus musculus [24] = test: Toxicity in i.c.v dosed ICR-CD1 mouse at ED50 after 24 hrs; format: organism-based; conditions: in vivo, icv_or_intrathecal; summary of the method: as §2
Mus musculus [25] = organism: Mus musculus; test: Antinociceptive activity in normal ICR-CD1 mouse assessed as withdrawal latency for radiant heat at 1000 pmol, it by tail flick assay; format: functional; summary of the method: as §1

C-C chemokine receptor type 5 (Homo sapiens), sequence (P51681 whole entry, looked up): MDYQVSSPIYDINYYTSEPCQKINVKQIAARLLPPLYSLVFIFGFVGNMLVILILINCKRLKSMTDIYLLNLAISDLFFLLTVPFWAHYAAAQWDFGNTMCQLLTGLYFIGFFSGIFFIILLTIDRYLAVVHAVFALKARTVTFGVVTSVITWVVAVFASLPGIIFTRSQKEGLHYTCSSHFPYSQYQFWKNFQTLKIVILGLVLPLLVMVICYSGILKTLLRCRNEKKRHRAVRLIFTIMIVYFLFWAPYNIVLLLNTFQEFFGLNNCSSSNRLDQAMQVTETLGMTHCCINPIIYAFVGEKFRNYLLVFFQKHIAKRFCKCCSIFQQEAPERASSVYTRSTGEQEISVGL

SMILES	ED50 (Mus musculus [1]) [pmol]	Activity (Mus musculus [3])	ED50 (Mus musculus [4]) [pmol]	Activity (Mus musculus [6])	Selectivity Index (Mus musculus [8])	Ratio ED50 (Mus musculus [12])	MPE (Mus musculus [13]) [%]	Ratio ED50 (Mus musculus [15])	ED50 (Mus musculus [16]) [pmol]	Activity (Mus musculus [17])	further results
Cc1ccc(N(CCCN2CCC(Cc3ccc(C(N)=O)cc3)CC2)C(=O)C2CCN(C(=O)COCC(=O)NCCCCCCCCCCNC(=O)COCC(=O)N[C@H]3CC[C@@]4(O)[C@H]5Cc6ccc(O)c7c6[C@@]4(CCN5C)[C@H]3O7)CC2)cc1Cl	45.75	Non-toxic	0.01461	Non-toxic	3559						MPE (Mus musculus [2]): 49.7%; MPE (Mus musculus [5]): 41.1%; fold change (FC) (Mus musculus [7]): 1500; Selectivity Index (Mus musculus [9]): 3000; Activity (Mus musculus [10]): inactive
Cc1ccc(N(CCCN2CCC(Cc3ccc(C(N)=O)cc3)CC2)C(=O)C2CCN(C(=O)COCC(=O)NCCCCCCCCCNC(=O)COCC(=O)N[C@H]3CC[C@@]4(O)[C@H]5Cc6ccc(O)c7c6[C@@]4(CCN5C)[C@H]3O7)CC2)cc1Cl	15.83	Non-toxic	8.43		6.2	63.98	63.1	118.62			MPE (Mus musculus [11]): 54.5%; MPE (Mus musculus [14]): 24%
Cc1ccc(N(CCCN2CCC(Cc3ccc(C(N)=O)cc3)CC2)C(=O)C2CCN(C(=O)COCC(=O)NCCCCCCCNC(=O)COCC(=O)N[C@H]3CC[C@@]4(O)[C@H]5Cc6ccc(O)c7c6[C@@]4(CCN5C)[C@H]3O7)CC2)cc1Cl	166.4	Toxic	11.41	Non-toxic	4.5	1.5		60.68	692.4	Toxic	MPE (Mus musculus [18]): 35.9%
CNC(=O)COCC(=O)NCCCCCCCNC(=O)COCC(=O)N1CCC(C(=O)N(CCCN2CCC(Cc3ccc(C(N)=O)cc3)CC2)c2ccc(C)c(Cl)c2)CC1							51.9				MPE (Mus musculus [19]): 28.1%; MPE (Mus musculus [2]): 43.9%; MPE (Mus musculus [20]): 32.4%
CN1CC[C@]23c4c5ccc(O)c4O[C@H]2[C@@H](O)C=C[C@H]3[C@H]1C5 [MORPHINE]	27		35			11		8			ED50 (Mus musculus [21]): 15 pmol
CNC(=O)COCC(=O)N1CCC(C(=O)N(CCCN2CCC(Cc3ccc(C(N)=O)cc3)CC2)c2ccc(C)c(Cl)c2)CC1											Activity [22]: Active
CNC(=O)COCC(=O)NCCCCCCCNC(=O)COCC(=O)N[C@H]1CC[C@@]2(O)[C@H]3Cc4ccc(O)c5c4[C@@]2(CCN3C)[C@H]1O5	113.3	Toxic	21.29	Toxic		0.95		7.93	168.9	Toxic	ED50 (Mus musculus [23]): 108.2 pmol; Activity (Mus musculus [24]): Toxic
CC(=O)N1CCC(C(=O)N(CCCN2CCC(Cc3ccc(C(N)=O)cc3)CC2)c2ccc(C)c(Cl)c2)CC1						1	7.6	6.48			Activity [22]: Active; MPE (Mus musculus [25]): 34.2%; MPE (Mus musculus [11]): 26.2%; MPE (Mus musculus [20]): 49%
Cc1ccc(N(CCCN2CCC(Cc3ccc(C(N)=O)cc3)CC2)C(=O)C2CCN(C(=O)COCC(=O)NCCCCCCCCCCCCNC(=O)COCC(=O)N[C@H]3CC[C@@]4(O)[C@H]5Cc6ccc(O)c7c6[C@@]4(CCN5C)[C@H]3O7)CC2)cc1Cl	336.9	Toxic	122.7	Toxic	0.4	2.97	55.7				MPE (Mus musculus [11]): 27.6%
Cc1ccc(N(CCCN2CCC(Cc3ccc(C(N)=O)cc3)CC2)C(=O)C2CCN(C(=O)COCC(=O)NCCNC(=O)COCC(=O)N[C@H]3CC[C@@]4(O)[C@H]5Cc6ccc(O)c7c6[C@@]4(CCN5C)[C@H]3O7)CC2)cc1Cl	32.34	Non-toxic	10.6	Non-toxic	4.9	3.29		5.32	56.41	Toxic	ED50 (Mus musculus [23]): 106.6 pmol; Activity (Mus musculus [24]): Toxic
Cc1ccc(N(CCCN2CCC(Cc3ccc(C(N)=O)cc3)CC2)C(=O)C2CCN(C(=O)COCC(=O)NCCCCCNC(=O)COCC(=O)N[C@H]3CC[C@@]4(O)[C@H]5Cc6ccc(O)c7c6[C@@]4(CCN5C)[C@H]3O7)CC2)cc1Cl	370.6	Toxic	10.92	Non-toxic	4.8	3.14		6.38	187.1	Toxic	ED50 (Mus musculus [23]): 358.2 pmol; Activity (Mus musculus [24]): Toxic
